Data from ChEMBL document CHEMBL4041468, “Effects of Koumine on Adjuvant- and Collagen-Induced Arthritis in Rats” (J Nat Prod, 2016).
Active and inactive are the calls of the source.

Assays:
Type in all cases: functional, organism-based
[1] = test system: Rattus norvegicus; experiment: Antiarthritic activity in Wistar rat type-2 collagen-induced arthritis model assessed as reduction in arthritis index score at 1 mg/kg, ig via gavage administered 10 consecutive days starting from day 20 post type-2 collagen injection
In short: (§1)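 CIA in male 7-week-old Wistar rats: chicken CII (2 mg/mL in 0.1 M acetic acid) emulsified 1:1 in BCG-containing adjuvant, two intradermal 0.3 mL injections 7 d apart; controls received 0.05 M acetic acid. Gavage from day 20 for 10 d. Scoring, plethysmometry (mean of both hind paws) and von Frey threshold at baseline, pre-dosing and alternate days; n = 10.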

[2] = test system: Rattus norvegicus; experiment: Antiarthritic activity in Wistar rat type-2 collagen-induced arthritis model assessed as reduction in bone degradation at 1 mg/kg, ig via gavage administered 10 consecutive days starting from day 20 post type-2 collagen injection by X-ray method
[3] = test system: Rattus norvegicus; experiment: Antiarthritic activity in Wistar rat type-2 collagen-induced arthritis model assessed as reduction in mechanical allodynia at 1 mg/kg, ig via gavage administered 10 consecutive days starting from day 20 post type-2 collagen injection; in short: as §1
[4] = test system: Rattus norvegicus; experiment: Antiarthritic activity in Wistar rat type-2 collagen-induced arthritis model assessed as reduction in serum anti-type-2 collagen IgG level at 1 mg/kg, ig via gavage administered 10 consecutive days starting from day 20 post type-2 collagen injection by ELISA method
In short: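 Serum from Wistar CIA rats collected after completing 10 d gavage dosing (from day 20 post first CII injection) and assayed for anti-CII IgG using a rat anti-CII antibody ELISA kit. One-way ANOVA with Student–Newman–Keuls test; n = 10/group.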

[5] = test system: Rattus norvegicus; experiment: Antiarthritic activity in Wistar rat type-2 collagen-induced arthritis model assessed as reduction in cartilage space narrowing at 1 mg/kg, ig via gavage administered 10 consecutive days starting from day 20 post type-2 collagen injection by X-ray method
[6] = test system: Rattus norvegicus; experiment: Antiarthritic activity in Wistar rat type-2 collagen-induced arthritis model assessed as reduction in bone erosion at 1 mg/kg, ig via gavage administered 10 consecutive days starting from day 20 post type-2 collagen injection by X-ray method
[7] = test system: Rattus norvegicus; experiment: Antiarthritic activity in Wistar rat type-2 collagen-induced arthritis model assessed as reduction in serum IL-1beta level at 1 mg/kg, ig via gavage administered 10 consecutive days starting from day 20 post type-2 collagen injection by ELISA method
In short: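 After 10 d gavage in Wistar CIA rats, trunk blood taken at sacrifice; serum stored at −70 °C. IL-1β and TNF-α measured by commercial ELISA kits per manufacturer. One-way ANOVA with Student–Newman–Keuls test; n = 10/group.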

[8] = test system: Rattus norvegicus; experiment: Antiarthritic activity in Wistar rat type-2 collagen-induced arthritis model assessed as reduction in hind paw volume at 1 mg/kg, ig via gavage administered 10 consecutive days starting from day 20 post type-2 collagen injection by plethysmometer; in short: as §1
[9] = test system: Rattus norvegicus; experiment: (§2) Antiarthritic activity in Lewis rat Freund's adjuvant-induced arthritis model assessed as reduction in hind paw volume at 2.5 mg/kg, ig administered through gavage pretreated for 1 hr followed by adjuvant challenge subsequent treatment for 9 days measured alternate days up to 24 days post dose by plethysmometer
In short: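 Lewis rat AIA (female, 8 weeks; 0.1 mL CFA intradermally into right hind paw), dosed by gavage 1 h pre-induction then daily for 9 d. Plethysmometer volumes of injected (ipsilateral) and uninjected (contralateral) hind paws recorded separately. Two-way ANOVA with Dunnett's T3 test; n = 10/group.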

[10] = test system: Rattus norvegicus; experiment: as §2, with “mechanical withdrawal threshold” for “hind paw volume”, “dose” for “dose by plethysmometer”
In short: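 Mechanical withdrawal threshold in Lewis AIA rats (right-paw CFA, gavage dosing 1 h pre-induction and daily 9 d), tested 1 h after dosing: 30 min habituation in individual cubicles, von Frey filament applied upward to mid-paw until withdrawal, 55 g cut-off, repeated twice at 10 min intervals; ipsilateral and contralateral paws recorded separately; n = 10.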

[11] = test system: Rattus norvegicus; experiment: Antiarthritic activity in Lewis rat Freund's adjuvant-induced arthritis model assessed as reduction in arthritis index score at 2.5 mg/kg, ig administered through gavage pretreated for 1 hr followed by adjuvant challenge subsequent treatment for 9 days measured alternate days up to 24 days post dose
In short: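 AIA induced in female 8-week-old Lewis rats by one intradermal 0.1 mL CFA injection (10 mg heat-killed M. tuberculosis per mL paraffin oil) into right hind paw; controls received paraffin oil–water emulsion. Daily intragastric dosing from 1 h before induction through 9 d. Arthritis index scored; Kruskal–Wallis with Dunn's test; n = 10/group.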

Measured: Activity

CN(Cc1cnc2nc(N)nc(N)c2n1)c1ccc(C(=O)N[C@@H](CCC(=O)O)C(=O)O)cc1
not listed: [9] | [10] | [11]
active: all other assays above

COc1ccc2c(c1)c(CC(=O)O)c(C)n2C(=O)c1ccc(Cl)cc1
active: [9] | [10] | [11]
